From ChEMBL document CHEMBL1649560, “Beta-lactamase-mediated beta-lactam resistance in Campylobacter species: prevalence of Cj0299 (bla OXA-61) and evidence for a novel beta-Lactamase in C. jejuni” (2009)
Values after ≈ are worked out from the molar mass of the structure shown.

How the values were obtained:
Format in all cases: functional
Campylobacter jejuni [1] = assay: Antibacterial activity against Campylobacter jejuni by NCCLS agar doubling dilution method
Outline: (§1)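 MICs by agar doubling dilution following the NCCLS (CLSI) Campylobacter Working Group procedure, applied to ampicillin- and amoxicillin-resistant isolates from UK chicken flocks (2000–2006). C. jejuni NCTC 11168 and C. coli NCTC 11366 served as control strains. Resistance was called at an ampicillin cutoff of 8 μg/ml. Other agents were judged against Enterobacteriaceae guidelines (BSAC, CLSI).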

Campylobacter coli [2] = assay: Antibacterial activity against Campylobacter coli by NCCLS agar doubling dilution method; outline: as §1
Campylobacter jejuni [3] = assay: Antibacterial activity against bla gene-positive and nitrocefin reaction-negative beta-lactamase harboring Campylobacter jejuni NCTC 11168 by NCCLS agar doubling dilution method
Outline: (§2)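 MICs of β-lactams by agar doubling dilution following the NCCLS (CLSI) Campylobacter Working Group procedure, with C. jejuni NCTC 11168 and C. coli NCTC 11366 as controls. Isolates were from UK poultry flocks. β-Lactamase status was set by Cj0299 PCR (281-bp amplimer) and by a nitrocefin colour change of sonicated lysate within 5 min, or within 30 min on repeat.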

Campylobacter jejuni [4] = assay: Antibacterial activity against Campylobacter jejuni isolate P270 harboring blaOXA-61::cat gene by NCCLS agar doubling dilution method
Campylobacter jejuni [5] = assay: Antibacterial activity against bla gene-negative and nitrocefin reaction-negative beta-lactamase harboring Campylobacter jejuni isolate P835 by NCCLS agar doubling dilution method; outline: as §2
Campylobacter jejuni [6] = assay: Antibacterial activity against bla gene-negative and nitrocefin reaction-negative beta-lactamase harboring Campylobacter jejuni isolate P850 by NCCLS agar doubling dilution method; outline: as §2
Campylobacter jejuni [7] = assay: Antibacterial activity against bla gene-negative and nitrocefin reaction-negative beta-lactamase harboring Campylobacter jejuni isolate P1962 by NCCLS agar doubling dilution method; outline: as §2
Campylobacter jejuni [8] = assay: Antibacterial activity against bla gene-positive and nitrocefin reaction-positive beta-lactamase harboring Campylobacter jejuni isolate P285 by NCCLS agar doubling dilution method
Outline: (§3)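 MICs by agar doubling dilution per the NCCLS (now CLSI) Campylobacter Working Group method. Isolates came from UK chicken flocks (feces, ceca or farm environment), 2000–2006. C. jejuni NCTC 11168 and C. coli NCTC 11366 served as control strains. The ampicillin resistance cutoff was 8 μg/ml; BSAC/CLSI Enterobacteriaceae guidelines were used for other agents.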

Campylobacter jejuni [9] = assay: Antibacterial activity against bla gene-positive and nitrocefin reaction-positive beta-lactamase harboring Campylobacter jejuni isolate P286 by NCCLS agar doubling dilution method; outline: as §3
Campylobacter jejuni [10] = assay: Antibacterial activity against bla gene-positive and nitrocefin reaction-positive beta-lactamase harboring Campylobacter jejuni isolate P305 by NCCLS agar doubling dilution method; outline: as §3
Campylobacter jejuni [11] = assay: Antibacterial activity against bla gene-positive and nitrocefin reaction-positive beta-lactamase harboring Campylobacter jejuni isolate P316 by NCCLS agar doubling dilution method; outline: as §3
Campylobacter jejuni [12] = assay: Antibacterial activity against bla gene-positive and nitrocefin reaction-positive beta-lactamase harboring Campylobacter jejuni isolate P338 by NCCLS agar doubling dilution method; outline: as §3
Campylobacter jejuni [13] = assay: Antibacterial activity against Campylobacter jejuni isolate P338 harboring blaOXA-61::cat gene by NCCLS agar doubling dilution method
Outline: (§4)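 Agar doubling dilution MICs (NCCLS/CLSI Campylobacter Working Group method) against Cj0299-inactivated mutants. Mutants were made by transforming the C. jejuni isolate with pCI and selecting on Mueller-Hinton agar with 10 μg/ml chloramphenicol for 3–5 days. Chromosomal insertion was confirmed by PCR with Cj0299 and cat primers.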

Campylobacter jejuni [14] = assay: Antibacterial activity against bla gene-positive and nitrocefin reaction-positive beta-lactamase harboring Campylobacter jejuni isolate P790 by NCCLS agar doubling dilution method; outline: as §3
Campylobacter jejuni [15] = assay: Antibacterial activity against bla gene-positive and nitrocefin reaction-positive beta-lactamase harboring Campylobacter jejuni isolate P1093 by NCCLS agar doubling dilution method; outline: as §2
Campylobacter jejuni [16] = assay: Antibacterial activity against Campylobacter jejuni isolate P1093 harboring blaOXA-61::cat gene by NCCLS agar doubling dilution method; outline: as §4
Campylobacter jejuni [17] = assay: Antibacterial activity against bla gene-positive and nitrocefin reaction-positive beta-lactamase harboring Campylobacter jejuni isolate P1618 by NCCLS agar doubling dilution method; outline: as §2
Campylobacter jejuni [18] = assay: Antibacterial activity against bla gene-positive and nitrocefin reaction-positive beta-lactamase harboring Campylobacter jejuni isolate P1650 by NCCLS agar doubling dilution method; outline: as §2
Campylobacter jejuni [19] = assay: Antibacterial activity against bla gene-positive and nitrocefin reaction-positive beta-lactamase harboring Campylobacter jejuni isolate P1730 by NCCLS agar doubling dilution method; outline: as §3
Campylobacter jejuni [20] = assay: Antibacterial activity against bla gene-positive and nitrocefin reaction-negative beta-lactamase harboring Campylobacter jejuni isolate P1698 by NCCLS agar doubling dilution method; outline: as §2
Campylobacter jejuni [21] = assay: Antibacterial activity against bla gene-positive and nitrocefin reaction-negative beta-lactamase harboring Campylobacter jejuni isolate P1699 by NCCLS agar doubling dilution method; outline: as §2
Campylobacter jejuni [22] = assay: Antibacterial activity against bla gene-negative and nitrocefin reaction-positive beta-lactamase harboring Campylobacter jejuni isolate P843 by NCCLS agar doubling dilution method; outline: as §2
Campylobacter jejuni [23] = assay: Antibacterial activity against bla gene-negative and nitrocefin reaction-positive beta-lactamase harboring Campylobacter jejuni isolate P854 by NCCLS agar doubling dilution method; outline: as §2
Campylobacter coli [24] = assay: Antibacterial activity against bla gene-positive and nitrocefin reaction-positive beta-lactamase harboring Campylobacter coli isolate P321 by NCCLS agar doubling dilution method; outline: as §2
Campylobacter coli [25] = assay: Antibacterial activity against bla-positive and beta-lactamase-weakly positive Campylobacter coli isolate P1627 by NCCLS agar doubling dilution method; outline: as §3
Campylobacter coli [26] = assay: Antibacterial activity against bla gene-positive and nitrocefin reaction-positive beta-lactamase harboring Campylobacter coli isolate P1826 by NCCLS agar doubling dilution method; outline: as §2

| SMILES | MIC50 (Campylobacter jejuni [1]) [µg/mL] | MIC90 (Campylobacter jejuni [1]) [µg/mL] | MIC50 (Campylobacter coli [2]) [µg/mL] | MIC90 (Campylobacter coli [2]) [µg/mL] | MIC (Campylobacter jejuni [3]) [µg/mL] | MIC (Campylobacter jejuni [4]) [µg/mL] | MIC (Campylobacter jejuni [5]) [µg/mL] | MIC (Campylobacter jejuni [6]) [µg/mL] | MIC (Campylobacter jejuni [7]) [µg/mL] | MIC (Campylobacter jejuni [8]) [µg/mL] | MIC (Campylobacter jejuni [9]) [µg/mL] | MIC (Campylobacter jejuni [10]) [µg/mL] | MIC (Campylobacter jejuni [11]) [µg/mL] | MIC (Campylobacter jejuni [12]) [µg/mL] | MIC (Campylobacter jejuni [13]) [µg/mL] | MIC (Campylobacter jejuni [14]) [µg/mL] | MIC (Campylobacter jejuni [15]) [µg/mL] | MIC (Campylobacter jejuni [16]) [µg/mL] | MIC (Campylobacter jejuni [17]) [µg/mL] | MIC (Campylobacter jejuni [18]) [µg/mL] | further results |
| --- | --- | --- | --- | --- | --- | --- | --- | --- | --- | --- | --- | --- | --- | --- | --- | --- | --- | --- | --- | --- | --- |
| CC1(C)S[C@@H]2[C@H](NC(=O)C(C(=O)O)c3ccccc3)C(=O)N2[C@H]1C(=O)O (stereo partly specified) [CARBENICILLIN] | 128 (≈ 338 µM) | 256 (≈ 677 µM) | 128 (≈ 338 µM) | 256 (≈ 677 µM) | 16 (≈ 42.3 µM) | 4 (≈ 10.6 µM) | 8 (≈ 21.1 µM) | 256 (≈ 677 µM) | < 16 | 256 (≈ 677 µM) | 256 (≈ 677 µM) | > 256 | 128 (≈ 338 µM) | 128 (≈ 338 µM) | 8 (≈ 21.1 µM) | 256 (≈ 677 µM) | 256 (≈ 677 µM) | 16 (≈ 42.3 µM) | 128 (≈ 338 µM) | 64 (≈ 169 µM) | MIC (Campylobacter jejuni [19]): 128 µg/mL (≈ 338 µM); MIC (Campylobacter jejuni [20]): 32 µg/mL (≈ 84.6 µM); MIC (Campylobacter jejuni [21]): 64 µg/mL (≈ 169 µM); MIC (Campylobacter jejuni [22]): < 16 µg/mL; MIC (Campylobacter jejuni [23]): > 256 µg/mL; MIC (Campylobacter coli [24]): 256 µg/mL (≈ 677 µM); MIC (Campylobacter coli [25]): 32 µg/mL (≈ 84.6 µM); MIC (Campylobacter coli [26]): 128 µg/mL (≈ 338 µM) |
| C[C@@H](O)[C@H]1C(=O)N2C(C(=O)O)=C(SCCNC=N)C[C@H]12 [IMIPENEM ANHYDROUS] | 0.03 (≈ 0.1 µM) | 0.06 (≈ 0.2 µM) | 0.06 (≈ 0.2 µM) | 0.12 (≈ 0.401 µM) | 0.03 (≈ 0.1 µM) | 0.03 (≈ 0.1 µM) | 0.06 (≈ 0.2 µM) | 0.06 (≈ 0.2 µM) | 0.015 (≈ 0.0501 µM) | 0.015 (≈ 0.0501 µM) | 0.25 (≈ 0.835 µM) | 0.06 (≈ 0.2 µM) | 0.06 (≈ 0.2 µM) | 0.06 (≈ 0.2 µM) | 0.03 (≈ 0.1 µM) | 0.12 (≈ 0.401 µM) | 0.12 (≈ 0.401 µM) | 0.12 (≈ 0.401 µM) | 0.015 (≈ 0.0501 µM) | 0.06 (≈ 0.2 µM) | MIC (Campylobacter jejuni [19]): 0.015 µg/mL (≈ 0.0501 µM); MIC (Campylobacter jejuni [20]): 0.06 µg/mL (≈ 0.2 µM); MIC (Campylobacter jejuni [21]): 0.03 µg/mL (≈ 0.1 µM); MIC (Campylobacter jejuni [22]): 0.06 µg/mL (≈ 0.2 µM); MIC (Campylobacter jejuni [23]): 0.06 µg/mL (≈ 0.2 µM); MIC (Campylobacter coli [24]): 0.12 µg/mL (≈ 0.401 µM); MIC (Campylobacter coli [25]): 0.12 µg/mL (≈ 0.401 µM); MIC (Campylobacter coli [26]): 0.03 µg/mL (≈ 0.1 µM) |
